ChEMBL document CHEMBL2176974, “A bactericidal guanidinomethyl biaryl that alters the dynamics of bacterial FtsZ polymerization” (J Med Chem, 2012)
Calls of active or inactive are those of the source. No cut-off for these calls is given here.

Biological target: T1, Cell division protein FtsZ (Staphylococcus aureus) (UniProt P0A031)
T1 sequence (whole entry): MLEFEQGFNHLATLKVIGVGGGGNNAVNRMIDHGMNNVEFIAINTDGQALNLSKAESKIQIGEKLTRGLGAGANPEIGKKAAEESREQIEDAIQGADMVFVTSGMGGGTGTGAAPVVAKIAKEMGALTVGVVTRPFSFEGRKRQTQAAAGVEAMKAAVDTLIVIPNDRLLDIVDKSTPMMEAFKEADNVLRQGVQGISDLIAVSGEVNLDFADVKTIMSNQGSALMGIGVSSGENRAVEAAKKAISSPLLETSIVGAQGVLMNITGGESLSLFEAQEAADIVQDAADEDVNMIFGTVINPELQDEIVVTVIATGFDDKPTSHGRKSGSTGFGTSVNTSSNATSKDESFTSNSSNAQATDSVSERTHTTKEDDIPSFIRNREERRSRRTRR
Assay: Binding affinity to Staphylococcus aureus FtsZ expressed in Escherichia coli BL21 (DE3) at 40 uM by fluorescence anisotropy BoGTPgammaS competition assay
How it was run: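 Competition: 1 μM BODIPY-GTPγS with 0 or 5 μM SaFtsZ and compound at 0–40 μM in 50 mM Tris·HCl pH 7.4, 50 mM KCl, 2 mM magnesium acetate. After 5 min at 25 °C, anisotropy read at excitation 488 / emission 510 nm, 4 nm bandwidths, triplicate. Unlabeled GTP used as the positive control.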

CC(C)(C)c1ccc(-c2cccc(CNC(=N)N)c2)cc1
Activity: inactive
